Test results reported in ChEMBL document CHEMBL1133584, “Potent and selective non-peptidic inhibitors of endothelin-converting enzyme-1 with sustained duration of action” (J Med Chem, 2000).

Tests used:
[1] = target: T1, Endothelin-converting enzyme 1 (Homo sapiens) (UniProt P42892); test: Inhibition of Endothelin-converting enzyme 1 activity at a concentration of 1 uM
T1 sequence (whole entry): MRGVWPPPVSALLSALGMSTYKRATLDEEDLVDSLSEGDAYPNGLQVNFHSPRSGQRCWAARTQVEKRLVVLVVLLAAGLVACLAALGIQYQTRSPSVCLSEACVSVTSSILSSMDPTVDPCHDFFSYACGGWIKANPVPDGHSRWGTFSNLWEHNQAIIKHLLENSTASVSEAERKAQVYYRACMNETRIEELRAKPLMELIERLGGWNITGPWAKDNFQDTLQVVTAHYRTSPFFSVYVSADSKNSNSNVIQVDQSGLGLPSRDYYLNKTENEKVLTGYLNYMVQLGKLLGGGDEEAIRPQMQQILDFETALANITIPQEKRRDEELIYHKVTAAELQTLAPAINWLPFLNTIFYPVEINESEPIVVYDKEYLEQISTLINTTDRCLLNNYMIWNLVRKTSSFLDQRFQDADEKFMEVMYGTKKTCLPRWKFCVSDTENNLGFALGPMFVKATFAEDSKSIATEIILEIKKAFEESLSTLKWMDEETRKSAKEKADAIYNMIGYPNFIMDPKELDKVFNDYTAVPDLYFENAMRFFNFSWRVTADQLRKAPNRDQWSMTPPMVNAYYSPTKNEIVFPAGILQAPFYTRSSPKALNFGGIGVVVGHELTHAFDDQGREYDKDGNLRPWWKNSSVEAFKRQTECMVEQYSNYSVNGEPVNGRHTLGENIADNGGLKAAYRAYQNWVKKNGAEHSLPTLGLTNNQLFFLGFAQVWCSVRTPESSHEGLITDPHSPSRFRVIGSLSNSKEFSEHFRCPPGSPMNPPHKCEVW
Outline: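 Human recombinant ECE-1a came from CHO cell membranes. Activity was measured with test compound at 1 µM and expressed as percent inhibition.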

[2] = Selectivity ratio of IC50 NEP/IC50 ECE
Outline: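 ECE selectivity was the ratio of IC50 against rat kidney cortex NEP 24.11 to IC50 against CHO-membrane human recombinant ECE-1a.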

[3] = target: T2, Neprilysin (Rattus norvegicus, UniProt P07861); test: In vitro inhibition of rat neutral endopeptidase
T2 sequence (P07861 whole entry): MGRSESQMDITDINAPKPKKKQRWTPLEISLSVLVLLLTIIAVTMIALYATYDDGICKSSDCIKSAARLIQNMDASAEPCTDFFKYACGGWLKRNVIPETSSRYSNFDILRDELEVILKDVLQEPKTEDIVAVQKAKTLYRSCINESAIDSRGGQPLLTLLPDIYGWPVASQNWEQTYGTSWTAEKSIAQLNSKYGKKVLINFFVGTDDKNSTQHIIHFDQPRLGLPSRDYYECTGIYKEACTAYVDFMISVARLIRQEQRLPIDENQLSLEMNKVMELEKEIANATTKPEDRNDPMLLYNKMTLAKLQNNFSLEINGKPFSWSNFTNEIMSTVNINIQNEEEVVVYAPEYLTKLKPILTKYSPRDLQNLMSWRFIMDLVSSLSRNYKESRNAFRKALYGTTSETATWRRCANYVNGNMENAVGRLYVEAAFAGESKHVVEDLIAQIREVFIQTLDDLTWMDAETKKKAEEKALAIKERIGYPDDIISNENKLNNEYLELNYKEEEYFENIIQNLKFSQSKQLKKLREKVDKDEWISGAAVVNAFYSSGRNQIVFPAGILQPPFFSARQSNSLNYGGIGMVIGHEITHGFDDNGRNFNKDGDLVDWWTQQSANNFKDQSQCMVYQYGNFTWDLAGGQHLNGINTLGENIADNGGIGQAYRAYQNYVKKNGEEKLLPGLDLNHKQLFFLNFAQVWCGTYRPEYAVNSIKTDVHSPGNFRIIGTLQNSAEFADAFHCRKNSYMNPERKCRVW

Structure (SMILES)	inhibition [1]	Selectivity [2]	IC50 [3]
COc1ccc(CCC(N[C@@H](Cc2ccc3c(c2)oc2ccccc23)C(=O)O)P(=O)(O)O)cc1OC (stereo in doubt; 40f ')	58%		
COc1ccc(CCC(N[C@@H](Cc2ccc3c(c2)oc2ccccc23)C(=O)O)P(=O)(O)O)cc1OC (stereo in doubt; 40e')	93%	> 345	
CC(N[C@@H](Cc1ccc2c(c1)oc1ccccc12)C(=O)O)P(=O)(O)O (stereo in doubt; 40v)	81%	261	
COc1ccc(CCC(N[C@@H](Cc2ccc3c(c2)oc2ccccc23)C(=O)O)P(=O)(O)O)c(OC)c1OC (stereo in doubt; 40l')	64%		
CC(NC(=O)[C@H](Cc1ccc2c(c1)oc1ccccc12)NCP(=O)(O)O)C(=O)O (stereo partly drawn)	35%		1.64 µM
O=C(O)CNC(=O)[C@H](Cc1ccc2c(c1)oc1ccccc12)NCP(=O)(O)O	43%		> 10 µM
NCCCC(N[C@@H](Cc1ccc2c(c1)oc1ccccc12)C(=O)O)P(=O)(O)O (stereo in doubt; 40r')	29%		
NCCCC(N[C@@H](Cc1ccc2c(c1)oc1ccccc12)C(=O)O)P(=O)(O)O (stereo in doubt; 40q')	73%		
O=C(O)[C@H](Cc1ccc2c(c1)oc1ccccc12)NC(CCc1cccc2cccnc12)P(=O)(O)O (stereo in doubt; 40m')	94%	4210	
O=P(O)(O)C(CCc1cccc2ccccc12)N[C@@H](Cc1ccc2c(c1)oc1ccccc12)c1nnn[nH]1 (stereo in doubt; 43a')	98%	81	
O=P(O)(O)C(CCc1cccc2ccccc12)N[C@@H](Cc1ccc2c(c1)oc1ccccc12)c1nnn[nH]1 (stereo in doubt; 43b')	73%	29	
NCCCCC(N[C@@H](Cc1ccc2c(c1)oc1ccccc12)C(=O)O)P(=O)(O)O (stereo in doubt; 40o')	84%	> 1030	
O=C(O)[C@H](Cc1ccc2c(c1)oc1ccccc12)NC(CCc1cccc2ccccc12)P(=O)(O)O (stereo in doubt; 40b')	34%		
COc1cccc(CCC(N[C@@H](Cc2ccc3c(c2)oc2ccccc23)C(=O)O)P(=O)(O)O)c1OC (stereo in doubt; 40d')	85%	58	
COc1ccc(CCC(N[C@@H](Cc2ccc3c(c2)oc2ccccc23)C(=O)O)P(=O)(O)O)c(OC)c1OC (stereo in doubt; 40k')	91%	428	
NCCCCC(N[C@@H](Cc1ccc2c(c1)oc1ccccc12)C(=O)O)P(=O)(O)O (stereo in doubt; 40p')	19%		
CC(N[C@@H](Cc1ccc2c(c1)oc1ccccc12)C(=O)O)P(=O)(O)O (stereo in doubt; 40u)	88%	292	
O=C(NCCc1ccc(-c2ccccc2)cc1)[C@H](Cc1ccc2c(c1)oc1ccccc12)NCP(=O)(O)O	5%		
O=C(O)[C@H](Cc1ccc2c(c1)oc1ccccc12)NC(CCc1cccc2ccccc12)P(=O)(O)O (stereo in doubt; 40a')	95%	574	
COc1cc(OC)c(OC)cc1CCC(N[C@@H](Cc1ccc2c(c1)oc1ccccc12)C(=O)O)P(=O)(O)O (stereo in doubt; 40i')	91%	> 250	
CC(C)C[C@H](NP(=O)(O)O[C@@H]1O[C@@H](C)[C@H](O)[C@@H](O)[C@H]1O)C(=O)N[C@@H](Cc1c[nH]c2ccccc12)C(=O)O [PHOSPHORAMIDON]			0.03 µM
COc1cccc(CCC(N[C@@H](Cc2ccc3c(c2)oc2ccccc23)C(=O)O)P(=O)(O)O)c1OC (stereo in doubt; 40c)	95%	1260	
COc1cc(OC)c(OC)cc1CCC(N[C@@H](Cc1ccc2c(c1)oc1ccccc12)C(=O)O)P(=O)(O)O (stereo in doubt; 40j')	38%		
O=C(NCCc1ccccc1)[C@H](Cc1ccc2c(c1)oc1ccccc12)NCP(=O)(O)O	29%		
